Reference: ChEMBL document CHEMBL1782008, “Paraminabeolides A-F, cytotoxic and anti-inflammatory marine withanolides from the soft coral Paraminabea acronocephala” (J Nat Prod, 2011)

Experiments:
[1] = Cytotoxicity against human Hep3B cells by MTT assay; assay type: functional, cell-based, Hep 3B2
[2] = test system: RAW264.7; assay: Antiinflammatory activity in mouse RAW264.7 cells assessed as inhibition of LPS-induced COX2 protein expression at 10 uM by Western blotting analysis; assay type: functional
In short: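 RAW264.7 macrophages (ATCC) stimulated with LPS and treated at 10 μM. iNOS and COX-2 protein levels were quantified by immunoblot and expressed as % of LPS-only control cells (100%). Means ± SEM, n = 6.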

[3] = test system: HepG2; assay: Cytotoxicity against human HepG2 cells by MTT assay; assay type: functional, cell-based
[4] = test system: MCF7; assay: Cytotoxicity against human MCF7 cells by MTT assay; assay type: functional, cell-based
[5] = test system: RAW264.7; assay: Antiinflammatory activity in mouse RAW264.7 cells assessed as residual LPS-induced iNOS protein level at 10 uM by Western blotting analysis
[6] = test system: beta-actin protein expression; assay: Toxicity in mouse RAW264.7 cells assessed as inhibition of beta-actin protein expression at 10 uM by Western blotting analysis; values are per cent of control
[7] = test system: MDA-MB-231; assay: Cytotoxicity against human MDA-MB-231 cells by MTT assay; assay type: functional, cell-based

Structure (SMILES)	COX-2 expression (% of LPS control) at 10 µM [2]	residual iNOS protein level at 10 µM [5]	further results
COc1cccc2c1C(=O)c1c(O)c3c(c(O)c1C2=O)C[C@@](O)(C(=O)CO)C[C@@H]3O[C@H]1C[C@H](N)[C@H](O)[C@H](C)O1 [DOXORUBICIN]	–	–	IC50 [1]: 700 nM
CC1=C(C)C(=O)O[C@@H]([C@@H](C)[C@H]2CC[C@H]3[C@@H]4CCC5=CC(=O)C=C[C@]5(C)[C@H]4CC[C@]23C)C1 [MINABEOLIDE 1]	18.3%	9.6%	IC50 [3]: 5.2 µM; IC50 [4]: 18.7 µM
CC(=O)OC[C@]12CC[C@H]3[C@@H](CCC4=CC(=O)C=C[C@@]43C)[C@@H]1CC[C@@H]2[C@H](C)[C@H]1CC(C)=C(C)C(=O)O1 [MINABEOLIDE 2]	51.2%	45.7%	–
C[C@@H]([C@H]1CC[C@H]2[C@@H]3CCC4=CC(=O)C=C[C@]4(C)[C@H]3CC[C@]12C)[C@H]1CC[C@H](C)C(=O)O1 [MINABEOLIDE 4]	22.4%	23.2%	–
CC(=O)OC[C@]12CC[C@H]3[C@@H](CCC4=CC(=O)C=C[C@@]43C)[C@@H]1CC[C@@H]2[C@H](C)[C@H]1CC[C@H](C)C(=O)O1 [MINABEOLIDE 5]	31.3%	6.3%	–
CC1=C(C)C(=O)O[C@@H]([C@@H](C)[C@H]2CC[C@H]3[C@@H]4CCC5=CC(=O)C=C[C@]5(C)[C@H]4CC[C@]23C=O)C1 [PARAMINABEOLIDE A]	–	11%	IC50 [3]: 8 µM; residual activity at 10 µM [6]: 66.5%
CC(=O)OC[C@]12CC[C@H]3[C@@H](CCC4=CC(=O)C=C[C@@]43C)[C@@H]1CC[C@@H]2[C@H](C)[C@H]1C[C@H](C)[C@H](C)C(=O)O1 [PARAMINABEOLIDE B]	–	7.3%	IC50 [7]: 19.3 µM; IC50 [4]: 14.9 µM
CC(=O)OC[C@]12CC[C@H]3[C@@H](CCC4=CC(=O)C=C[C@@]43C)[C@@H]1CC[C@@H]2[C@H](C)[C@H](O)[C@@H]1OC(=O)[C@H](C)[C@H]1C [PARAMINABEOLIDE C]	–	37.9%	–
C[C@H]([C@H](O)[C@@H]1OC(=O)[C@H](C)[C@@H]1C)[C@H]1CC[C@H]2[C@@H]3CCC4=CC(=O)C=C[C@]4(C)[C@H]3CC[C@]12C [PARAMINABEOLIDE D]	–	43.3%	–
